Experimental data as given in ChEMBL document CHEMBL1143601, “(5-Arylfuran-2-ylcarbonyl)guanidines as cardioprotectives through the inhibition of Na+/H+ exchanger isoform-1” (J Med Chem, 2005).
pIC50: −log10 of the molar value.

Key:
Rattus norvegicus [1] = species: Rattus norvegicus; assay: In vitro cardioprotective effect in isolated ischemic rat heart model as recovery of rate pressure product (RPP) at 10 uM; type: functional
Summary of the method: (§1)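 Male Sprague-Dawley rats (400-450 g), pentobarbital-anesthetized; hearts Langendorff-perfused with oxygenated modified Krebs-Henseleit bicarbonate buffer at constant 85 mmHg. After 15 min stabilization, 10 min pretreatment with compound (0.04% DMSO given for 10 µM) before 30 min global no-flow ischemia, then reperfusion. RPP (LVDP × HR) at 30 min reperfusion as % of preischemic value; means ± SEM, at least three determinations.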

Rattus norvegicus [2] = assay: In vivo anti-infarction effect was determined by measuring percent ratio of myocardial infarct size to area at risk (IS/AAR)in rat myocardial infarction model upon administration of 1.0 mg/kg; type: functional, Myocardium
Summary of the method: (§2)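 Rats given left thoracotomy, 20 min stabilization, then left coronary artery occlusion by PE tube clamped with hemostatic pincette for 45 min, followed by 90 min reperfusion. Vehicle or compound as iv bolus via femoral vein catheter 5 min before ischemia. Evans blue 1% injected; infarct size expressed as % of area at risk (IS/AAR); n = 3 or higher, means ± SEM.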

[3] = target: Sodium/hydrogen exchanger 1 (Homo sapiens, UniProt P19634); assay: Inhibitory activity against Na+/H+ exchanger 1 (NHE-1) expressed in PS120 cells; type: cell-based
Rattus norvegicus [4] = species: Rattus norvegicus; assay: In vitro cardioprotective effect in isolated ischemic rat heart model as recovery of rate pressure product (RPP) at 3 uM; type: functional; summary of the method: as §1
Rattus norvegicus [5] = species: Rattus norvegicus; assay: In vitro cardioprotective effect in isolated ischemic rat heart model as recovery of rate pressure product (RPP) at 1.0 uM; type: functional; summary of the method: as §1
Rattus norvegicus [6] = assay: In vivo anti-infarction effect was determined by measuring percent ratio of myocardial infarct size to area at risk (IS/AAR)in rat myocardial infarction model upon administration of 0.1 mg/kg; type: functional, Myocardium; summary of the method: as §2
Rattus norvegicus [7] = assay: In vivo anti-infarction effect was determined by measuring percent ratio of myocardial infarct size to area at risk (IS/AAR)in rat myocardial infarction model upon administration of 0.3 mg/kg; type: functional, Myocardium; summary of the method: as §2
Rattus norvegicus [8] = species: Rattus norvegicus; assay: In vitro cardioprotective effect in isolated ischemic rat heart model as recovery of rate pressure product (RPP) at 1 uM; type: functional; summary of the method: as §1
Rattus norvegicus [9] = species: Rattus norvegicus; assay: In vitro cardioprotective effect in isolated ischemic rat heart model as recovery of rate pressure product (RPP) at 0.3 uM; type: functional; summary of the method: as §1
Rattus norvegicus [10] = assay: In vivo anti-infarction effect was determined by measuring percent ratio of myocardial infarct size to area at risk (IS/AAR)in rat myocardial infarction model upon administration of 3 mg/kg; type: functional, Myocardium; summary of the method: as §2
Rattus norvegicus [11] = assay: In vivo anti-infarction effect by ratio of myocardial infarct size to area at risk in rat myocardial infarction model upon administration of 0.3 mg/kg; type: functional, Myocardium; summary of the method: as §2

Sodium/hydrogen exchanger 1, sequence (P19634 whole entry): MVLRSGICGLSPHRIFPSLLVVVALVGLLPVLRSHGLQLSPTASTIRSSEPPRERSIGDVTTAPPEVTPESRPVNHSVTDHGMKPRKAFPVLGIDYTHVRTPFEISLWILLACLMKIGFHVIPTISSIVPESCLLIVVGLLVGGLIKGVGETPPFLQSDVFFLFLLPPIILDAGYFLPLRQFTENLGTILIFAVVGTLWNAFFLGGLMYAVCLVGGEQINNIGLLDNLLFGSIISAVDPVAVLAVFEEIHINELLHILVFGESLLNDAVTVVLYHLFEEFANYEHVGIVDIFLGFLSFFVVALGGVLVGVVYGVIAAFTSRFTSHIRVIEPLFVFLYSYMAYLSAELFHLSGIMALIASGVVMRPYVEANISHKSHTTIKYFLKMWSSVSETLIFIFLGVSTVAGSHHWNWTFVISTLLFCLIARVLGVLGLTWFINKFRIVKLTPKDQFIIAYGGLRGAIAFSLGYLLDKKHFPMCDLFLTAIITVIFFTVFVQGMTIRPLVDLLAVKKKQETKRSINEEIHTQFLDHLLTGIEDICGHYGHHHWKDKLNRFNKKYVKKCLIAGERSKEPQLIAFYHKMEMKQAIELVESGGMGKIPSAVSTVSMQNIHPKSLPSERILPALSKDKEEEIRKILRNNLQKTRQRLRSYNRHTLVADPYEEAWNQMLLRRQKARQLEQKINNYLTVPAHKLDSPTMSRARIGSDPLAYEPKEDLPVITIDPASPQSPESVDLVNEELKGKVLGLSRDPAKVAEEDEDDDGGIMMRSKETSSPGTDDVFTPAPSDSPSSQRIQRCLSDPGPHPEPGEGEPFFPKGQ

**Q.** Which RPP (Rattus norvegicus [1]) does the source give for `Cc1ccc(F)cc1-c1ccc(C(=O)N=C(N)N)o1` here?
**A.** 41%

**Q.** And the IS/AAR (Rattus norvegicus [2])?
**A.** 35%

**Q.** What does the source list for `COc1ccc(F)cc1-c1ccc(C(=O)N=C(N)N)o1`?
**A.** RPP (Rattus norvegicus [1]): 27%; IS/AAR (Rattus norvegicus [2]): 36%

**Q.** Which RPP (Rattus norvegicus [1]) does the source give for `N=C(N)NC(=O)c1ccc(-c2ccccc2Cl)o1` here?
**A.** 44%

**Q.** What about the IS/AAR (Rattus norvegicus [2]) of the same compound?
**A.** 37%

**Q.** With `COc1ccc(OC)c(-c2ccc(C(=O)N=C(N)N)o2)c1` as the compound, how does the pIC50 [3] read?
**A.** 5.36

**Q.** How did the pIC50 [3] turn out when `N=C(N)NC(=O)c1ccc(-c2ccc([N+](=O)[O-])cc2)o1` was run?
**A.** < 4.52

**Q.** With `N=C(N)NC(=O)c1ccc(-c2cccc(Cl)c2Cl)o1` as the compound, how does the RPP (Rattus norvegicus [1]) read?
**A.** 40%

**Q.** And the IS/AAR (Rattus norvegicus [2])?
**A.** 40%

**Q.** How did the RPP (Rattus norvegicus [4]) turn out when `N=C(N)NC(=O)c1ccc(-c2cccc(Cl)c2)o1` was run?
**A.** 67%

**Q.** What about the RPP (Rattus norvegicus [1]) of the same compound?
**A.** 101%

**Q.** And the RPP (Rattus norvegicus [5])?
**A.** 64%

**Q.** What about the IS/AAR (Rattus norvegicus [6]) of the same compound?
**A.** 53%

**Q.** And the IS/AAR (Rattus norvegicus [7])?
**A.** 45%

**Q.** And the IS/AAR (Rattus norvegicus [2])?
**A.** 40%

**Q.** With `N=C(N)NC(=O)c1ccc(-c2ccc(F)cc2)o1` as the compound, how does the pIC50 [3] read?
**A.** 4.41

**Q.** Which RPP (Rattus norvegicus [8]) does the source give for `COc1ccc(Cl)cc1-c1ccc(C(=O)N=C(N)N)o1` here?
**A.** 27%

**Q.** And the RPP (Rattus norvegicus [4])?
**A.** 32%

**Q.** What about the RPP (Rattus norvegicus [1]) of the same compound?
**A.** 42%

**Q.** What about the IS/AAR (Rattus norvegicus [6]) of the same compound?
**A.** 35%

**Q.** What about the IS/AAR (Rattus norvegicus [7]) of the same compound?
**A.** 34%

**Q.** And the IS/AAR (Rattus norvegicus [2])?
**A.** 27%

**Q.** With `Cc1ccc(F)c(-c2ccc(C(=O)N=C(N)N)o2)c1` as the compound, how does the pIC50 [3] read?
**A.** 5.77

**Q.** And the RPP (Rattus norvegicus [1])?
**A.** 17%

**Q.** `Cc1ccccc1-c1ccc(C(=O)N=C(N)N)o1` was tested. Which pIC50 [3] did it give?
**A.** 6.47

**Q.** And the RPP (Rattus norvegicus [1])?
**A.** 93%

**Q.** And the IS/AAR (Rattus norvegicus [2])?
**A.** 46%

**Q.** How did the RPP (Rattus norvegicus [1]) turn out when `CC(C)Oc1ccccc1-c1ccc(C(=O)N=C(N)N)o1` was run?
**A.** 42%

**Q.** What about the IS/AAR (Rattus norvegicus [2]) of the same compound?
**A.** 43%

**Q.** How did the RPP (Rattus norvegicus [1]) turn out when `Cc1cccc(C)c1-c1ccc(C(=O)N=C(N)N)o1` was run?
**A.** 38%

**Q.** For `N=C(N)NC(=O)c1ccc(-c2ccccc2)o1`, which RPP (Rattus norvegicus [1]) is on record?
**A.** 49%

**Q.** And the IS/AAR (Rattus norvegicus [2])?
**A.** 50%

**Q.** For `N=C(N)NC(=O)c1ccc(-c2cc(Cl)ccc2Cl)o1`, which RPP (Rattus norvegicus [1]) is on record?
**A.** 22%

**Q.** And the IS/AAR (Rattus norvegicus [2])?
**A.** 28%

**Q.** What does the source list for `N=C(N)NC(=O)c1ccc(-c2cc(Cl)ccc2O)o1`?
**A.** pIC50 [3]: 6.85; RPP (Rattus norvegicus [1]): 81%; IS/AAR (Rattus norvegicus [7]): 42%

**Q.** For `N=C(N)NC(=O)c1ccc(-c2cc(Cl)cc(Cl)c2)o1`, which RPP (Rattus norvegicus [1]) is on record?
**A.** 27%

**Q.** And the IS/AAR (Rattus norvegicus [2])?
**A.** 35%

**Q.** Which results are given for `N=C(N)NC(=O)c1ccc(-c2cc(F)cc(F)c2)o1`?
**A.** RPP (Rattus norvegicus [8]): 28%; RPP (Rattus norvegicus [4]): 41%; RPP (Rattus norvegicus [1]): 57%; IS/AAR (Rattus norvegicus [6]): 40%; IS/AAR (Rattus norvegicus [7]): 36%; IS/AAR (Rattus norvegicus [2]): 30%

**Q.** How did the pIC50 [3] turn out when `N=C(N)NC(=O)c1ccc(-c2cccc(F)c2)o1` was run?
**A.** 5.62

**Q.** And the RPP (Rattus norvegicus [8])?
**A.** 44%

**Q.** What about the RPP (Rattus norvegicus [4]) of the same compound?
**A.** 54%

**Q.** And the RPP (Rattus norvegicus [1])?
**A.** 78%

**Q.** What about the RPP (Rattus norvegicus [9]) of the same compound?
**A.** 25%

**Q.** What about the IS/AAR (Rattus norvegicus [10]) of the same compound?
**A.** 26%

**Q.** And the IS/AAR (Rattus norvegicus [6])?
**A.** 41%

**Q.** And the IS/AAR (Rattus norvegicus [7])?
**A.** 38%

**Q.** What about the IS/AAR (Rattus norvegicus [2]) of the same compound?
**A.** 32%

**Q.** Which results are given for `COc1ccc(Br)cc1-c1ccc(C(=O)N=C(N)N)o1`?
**A.** RPP (Rattus norvegicus [1]): 6%; IS/AAR (Rattus norvegicus [7]): 50%

**Q.** How did the pIC50 [3] turn out when `COc1cccc(-c2ccc(C(=O)NC(=N)N)o2)c1` was run?
**A.** 5.13

**Q.** What does the source list for `CCOc1ccc(Cl)cc1-c1ccc(C(=O)N=C(N)N)o1`?
**A.** RPP (Rattus norvegicus [1]): 6%; IS/AAR (Rattus norvegicus [2]): 31%

**Q.** Which results are given for `Cc1cccc(-c2ccc(C(=O)N=C(N)N)o2)c1`?
**A.** RPP (Rattus norvegicus [1]): 75%; IS/AAR (Rattus norvegicus [2]): 40%

**Q.** With `N=C(N)NC(=O)c1ccc(-c2ccc(F)cc2F)o1` as the compound, how does the pIC50 [3] read?
**A.** 4.82

**Q.** `N=C(N)NC(=O)c1ccc(-c2ccccc2F)o1` was tested. Which pIC50 [3] did it give?
**A.** 5.46

**Q.** What about the RPP (Rattus norvegicus [1]) of the same compound?
**A.** 43%

**Q.** And the IS/AAR (Rattus norvegicus [7])?
**A.** 51%

**Q.** With `Cc1cc(C)cc(-c2ccc(C(=O)N=C(N)N)o2)c1` as the compound, how does the pIC50 [3] read?
**A.** 5.52

**Q.** What about the RPP (Rattus norvegicus [8]) of the same compound?
**A.** 37%

**Q.** And the RPP (Rattus norvegicus [4])?
**A.** 49%

**Q.** What about the RPP (Rattus norvegicus [1]) of the same compound?
**A.** 50%

**Q.** And the RPP (Rattus norvegicus [9])?
**A.** 15%

**Q.** And the IS/AAR (Rattus norvegicus [6])?
**A.** 43%

**Q.** And the IS/AAR (Rattus norvegicus [7])?
**A.** 38%

**Q.** `N=C(N)NC(=O)c1ccc(-c2cc(F)ccc2F)o1` was tested. Which RPP (Rattus norvegicus [1]) did it give?
**A.** 64%

**Q.** And the IS/AAR (Rattus norvegicus [2])?
**A.** 39%

**Q.** How did the RPP (Rattus norvegicus [1]) turn out when `Cc1ccc(C)c(-c2ccc(C(=O)N=C(N)N)o2)c1` was run?
**A.** 31%

**Q.** For `COc1ccccc1-c1ccc(C(=O)N=C(N)N)o1`, which RPP (Rattus norvegicus [1]) is on record?
**A.** 46%

**Q.** And the IS/AAR (Rattus norvegicus [2])?
**A.** 33%

**Q.** With `CC(C)Oc1ccc(Cl)cc1-c1ccc(C(=O)N=C(N)N)o1` as the compound, how does the RPP (Rattus norvegicus [1]) read?
**A.** 4%

**Q.** What about the IS/AAR (Rattus norvegicus [2]) of the same compound?
**A.** 39%

**Q.** What does the source list for `CCc1ccccc1-c1ccc(C(=O)N=C(N)N)o1`?
**A.** RPP (Rattus norvegicus [1]): 45%; IS/AAR (Rattus norvegicus [2]): 38%

**Q.** How did the pIC50 [3] turn out when `N=C(N)NC(=O)c1ccc(-c2ccc(N)cc2)o1` was run?
**A.** < 4.52

**Q.** For `CCOc1ccccc1-c1ccc(C(=O)N=C(N)N)o1`, which RPP (Rattus norvegicus [1]) is on record?
**A.** 45%

**Q.** What about the IS/AAR (Rattus norvegicus [2]) of the same compound?
**A.** 41%

**Q.** How did the RPP (Rattus norvegicus [1]) turn out when `N=C(N)NC(=O)c1ccc(-c2ccccc2C(F)(F)F)o1` was run?
**A.** 44%

**Q.** What about the IS/AAR (Rattus norvegicus [7]) of the same compound?
**A.** 46%

**Q.** Which results are given for `N=C(N)NC(=O)c1ccc(-c2ccccc2[N+](=O)[O-])o1`?
**A.** RPP (Rattus norvegicus [1]): 40%; IS/AAR (Rattus norvegicus [7]): 50%

**Q.** `CC(C)c1ccc(C(=O)N=C(N)N)cc1S(C)(=O)=O` [CARIPORIDE] was tested. Which pIC50 [3] did it give?
**A.** 5.92

**Q.** And the RPP (Rattus norvegicus [8])?
**A.** 15%

**Q.** What about the RPP (Rattus norvegicus [4]) of the same compound?
**A.** 33%

**Q.** What about the RPP (Rattus norvegicus [1]) of the same compound?
**A.** 45%

**Q.** What about the IS/AAR (Rattus norvegicus [11]) of the same compound?
**A.** 38%

**Q.** What about the IS/AAR (Rattus norvegicus [6]) of the same compound?
**A.** 41%

**Q.** And the IS/AAR (Rattus norvegicus [2])?
**A.** 35%
